Measured values taken from ChEMBL document CHEMBL4316611, “Design, synthesis and evaluation of novel (S)-tryptamine derivatives containing an allyl group and an aryl sulfonamide unit as anticancer agents” (Bioorg Med Chem Lett, 2019).

What was measured:
Type in all cases: functional, cell-based
HeLa = assay: Cytotoxicity in human HeLa cells assessed as reduction in cell viability incubated for 48 hrs by MTT assay
In short: (§1)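 MTT viability assay; cells exposed continuously to compounds for 48 h. IC50 values reported as mean ± SD. Cisplatin served as positive control.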

HepG2 = assay: Cytotoxicity in human HepG2 cells assessed as reduction in cell viability incubated for 48 hrs by MTT assay; conditions: HepG2, 48 h; in short: as §1
A549 = assay: Cytotoxicity in human A549 cells assessed as reduction in cell viability incubated for 48 hrs by MTT assay; conditions: A549, 48 h; in short: as §1
CNE = assay: Cytotoxicity in human CNE1 cells assessed as reduction in cell viability incubated for 48 hrs by MTT assay; in short: as §1

SMILES | IC50 (HeLa) | IC50 (HepG2) | IC50 (A549) | IC50 (CNE)
C=CC[C@@H](Cc1c[nH]c2ccccc12)NS(=O)(=O)c1ccccc1Cl | > 100 µM | > 100 µM | – | –
C=CC[C@@H](Cc1c[nH]c2ccccc12)NS(=O)(=O)c1ccc(-c2ccccc2)cc1 | 34.5 µM | 43 µM | 33.6 µM | 34.5 µM
C=CC[C@@H](Cc1c[nH]c2ccccc12)NS(=O)(=O)c1ccc(Cl)cc1[N+](=O)[O-] | 67.9 µM | 71.3 µM | – | –
C=CC[C@@H](Cc1c[nH]c2ccccc12)NS(=O)(=O)c1ccc(Br)cc1F | 58.5 µM | 58.7 µM | – | –
C=CC[C@@H](Cc1c[nH]c2ccccc12)NS(=O)(=O)c1c(C)c(C)cc(C)c1C | 26.1 µM | 24.7 µM | 29.9 µM | 26.3 µM
C=CC[C@@H](Cc1c[nH]c2ccccc12)NS(=O)(=O)c1ccc(Cl)cc1Cl | 41.1 µM | 55.4 µM | 55.7 µM | 42.7 µM
C=CC[C@@H](Cc1c[nH]c2ccccc12)NS(=O)(=O)c1ccc(F)cc1Cl | 61.7 µM | 71.7 µM | – | –
C=CC[C@@H](Cc1c[nH]c2ccccc12)NS(=O)(=O)c1ccc2ccccc2c1 | 52.7 µM | 44.9 µM | 55.5 µM | 45.2 µM
C=CC[C@@H](Cc1c[nH]c2ccccc12)NS(=O)(=O)c1ccc(Cl)c(C(F)(F)F)c1 | 42.8 µM | 24.4 µM | 34.3 µM | 28.8 µM
C=CC[C@@H](Cc1c[nH]c2ccccc12)NS(=O)(=O)c1ccc(C(F)(F)F)cc1[N+](=O)[O-] | 35.7 µM | 40.4 µM | 74.2 µM | 39.3 µM
C=CC[C@@H](Cc1c[nH]c2ccccc12)NS(=O)(=O)c1ccc(Cl)c([N+](=O)[O-])c1 | 53.2 µM | 89.7 µM | – | –
CCC[C@@H](Cc1c[nH]c2ccccc12)NS(=O)(=O)c1ccccc1 | 78.9 µM | 68.7 µM | 91.5 µM | 47.1 µM
C=CC[C@@H](Cc1c[nH]c2ccccc12)NS(=O)(=O)c1ccc(Br)c(C)c1 | 46.7 µM | 52.2 µM | 54.1 µM | 38.6 µM
C=CC[C@@H](Cc1c[nH]c2ccccc12)NS(=O)(=O)c1ccccc1OC(F)(F)F | 68.2 µM | 39.5 µM | 65.9 µM | 66.9 µM
C=CC[C@@H](Cc1c[nH]c2ccccc12)NS(=O)(=O)c1ccc(C(F)(F)F)cc1 | 41.7 µM | 51.8 µM | 49.9 µM | 38.1 µM
C=CC[C@@H](Cc1c[nH]c2ccccc12)NS(=O)(=O)c1ccc(F)c(C(F)(F)F)c1 | 32 µM | 36.3 µM | 38.5 µM | 27 µM
CCC[C@@H](Cc1c[nH]c2ccccc12)NS(=O)(=O)c1c(C(C)C)cc(C(C)C)cc1C(C)C | 16.4 µM | 30.8 µM | 39.8 µM | 17.8 µM
C=CC[C@@H](Cc1c[nH]c2ccccc12)NS(=O)(=O)c1ccc(C)cc1 | > 100 µM | > 100 µM | – | –
C=CC[C@@H](Cc1c[nH]c2ccccc12)NS(=O)(=O)c1cccc2c(N(C)C)cccc12 | 34.5 µM | 52 µM | 52.4 µM | 36 µM
C=CC[C@@H](Cc1c[nH]c2ccccc12)NS(=O)(=O)c1ccc(CCC)cc1 | 67.1 µM | 58.4 µM | – | –
C=CC[C@@H](Cc1c[nH]c2ccccc12)NS(=O)(=O)c1cccc(C(F)(F)F)c1 | 45.1 µM | 46.9 µM | 52.1 µM | 40.7 µM

SMILES | IC50 (HeLa) | IC50 (HepG2) | IC50 (A549) | IC50 (CNE)
C=CC[C@@H](Cc1c[nH]c2ccccc12)NS(=O)(=O)c1cc(Br)cc(C(F)(F)F)c1 | 31.9 µM | 25.3 µM | 29.3 µM | 22.9 µM
C=CC[C@@H](Cc1c[nH]c2ccccc12)NS(=O)(=O)c1ccc(Br)c(F)c1 | 54.5 µM | 58.1 µM | – | –
C=CC[C@@H](Cc1c[nH]c2ccccc12)NS(=O)(=O)c1ccc(Cl)cc1F | 74.4 µM | 78.4 µM | – | –
C=CC[C@@H](Cc1c[nH]c2ccccc12)NS(=O)(=O)c1cc(C(F)(F)F)cc(C(F)(F)F)c1 | 30.2 µM | 21.9 µM | 35.6 µM | 24.1 µM
C=CC[C@@H](Cc1c[nH]c2ccccc12)NS(=O)(=O)c1ccc(Br)cc1 | 61 µM | 39.6 µM | 58.6 µM | 41.2 µM
C=CC[C@@H](Cc1c[nH]c2ccccc12)NS(=O)(=O)c1ccc(F)cc1 | > 100 µM | > 100 µM | – | –
C=CC[C@@H](Cc1c[nH]c2ccccc12)NS(=O)(=O)c1ccc(OC(F)(F)F)cc1 | 57.3 µM | 36 µM | 57.8 µM | 39.9 µM
CCC[C@H](N)Cc1c[nH]c2ccccc12 | > 100 µM | > 100 µM | > 100 µM | > 100 µM
C=CC[C@@H](Cc1c[nH]c2ccccc12)NS(=O)(=O)c1ccc(C(F)(F)F)cc1Cl | 44.8 µM | 33.1 µM | 53 µM | 36.1 µM
C=CC[C@@H](Cc1c[nH]c2ccccc12)NS(=O)(=O)c1ccccc1 | 69.5 µM | 58.4 µM | 77.1 µM | 40.8 µM
C=CC[C@@H](Cc1c[nH]c2ccccc12)NS(=O)(=O)c1cc(F)c(Br)cc1F | 58.9 µM | 35.3 µM | 65 µM | 43.4 µM
C=CC[C@@H](Cc1c[nH]c2ccccc12)NS(=O)(=O)c1cc(Cl)c(F)cc1F | 46.9 µM | 33.2 µM | 50.7 µM | 34.2 µM
C=CC[C@@H](Cc1c[nH]c2ccccc12)NS(=O)(=O)c1cc(C)ccc1C | 45.6 µM | 44.6 µM | 48.3 µM | 42 µM
C=CC[C@@H](Cc1c[nH]c2ccccc12)NS(=O)(=O)c1ccc(Br)cc1Cl | 53.5 µM | 54.3 µM | 48.8 µM | 38.5 µM
C=CC[C@@H](Cc1c[nH]c2ccccc12)NS(=O)(=O)c1ccc(C(C)C)cc1 | 43.5 µM | 46.4 µM | 53 µM | 43.6 µM
C=CC[C@@H](Cc1c[nH]c2ccccc12)NS(=O)(=O)c1cccc(Br)c1 | 40.5 µM | 58.9 µM | 52.1 µM | 48 µM
C=CC[C@@H](Cc1c[nH]c2ccccc12)NS(=O)(=O)c1c(C)cc(C)cc1C | 35.3 µM | 37.2 µM | 40.4 µM | 31.5 µM
C=CC[C@H](N)Cc1c[nH]c2ccccc12 | > 100 µM | > 100 µM | > 100 µM | > 100 µM
C=CC[C@@H](Cc1c[nH]c2ccccc12)NS(=O)(=O)c1ccc(F)c(Cl)c1 | 33.8 µM | 38.2 µM | 41.6 µM | 34.2 µM
C=CC[C@@H](Cc1c[nH]c2ccccc12)NS(=O)(=O)c1ccc(C)c(F)c1 | 43.6 µM | 39.1 µM | 70.2 µM | 39.8 µM
C=CC[C@@H](Cc1c[nH]c2ccccc12)NS(=O)(=O)c1ccc(C(F)(F)F)cc1Br | 39.3 µM | 42.1 µM | 43.9 µM | 34.4 µM
